Laboratory results published in ChEMBL document CHEMBL1146219, “Synthesis and evaluation of novel radioiodinated benzamides for malignant melanoma” (J Med Chem, 2007).

Columns and labels:
Format in all cases: ADME, organism-based
Conditions in all cases: in vivo
[1] = test system: Lung; test: Biodistribution in lung of B16F0 tumor bearing C57BL/6J mouse at 0.37-0.74 MBq, iv after 1 hr
Outline: (§1)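 Female C57BL/6J mice (15-18 g) were given B16F0 cells subcutaneously in the left flank (0.1 mL of 3 × 10⁶ viable cells/mL in Ca²⁺/Mg²⁺-free PBS) at 6-7 weeks and used after ten days. [¹²³I]benzamide (0.37-0.74 MBq, 100 µL, saline) was injected via the tail vein. Groups of n = 5 were killed by CO₂ and cervical dislocation. Organs were weighed and γ-counted, and the carcass was counted too.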

[2] = test system: Liver; test: Biodistribution in liver of B16F0 tumor bearing C57BL/6J mouse at 0.37-0.74 MBq, iv after 24 hrs; outline: as §1
[3] = test system: Brain; test: Biodistribution in brain of B16F0 tumor bearing C57BL/6J mouse at 0.37-0.74 MBq, iv after 1 hr; outline: as §1
[4] = test system: Kidney; test: Biodistribution in kidney of B16F0 tumor bearing C57BL/6J mouse at 0.37-0.74 MBq, iv after 24 hrs in presence of haloperidol
Outline: (§2)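 Haloperidol blocking in B16F0-bearing C57BL/6J mice: 1 mg/kg haloperidol was given iv 5 min before the iv [¹²³I]benzamide (0.37-0.74 MBq). Groups of n = 5 were killed at 1 or 24 h. Tissues were weighed and γ-counted as in the biodistribution study and compared with untreated controls by one-way ANOVA, with p < 0.01 taken as significant.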

[5] = test system: Blood; test: Biodistribution in blood of B16F0 tumor bearing C57BL/6J mouse at 0.37-0.74 MBq, iv after 72 hrs; outline: as §1
[6] = test system: Heart; test: (§3) Biodistribution in heart of B16F0 tumor bearing C57BL/6J mouse at 0.37-0.74 MBq, iv after 6 hrs; outline: as §1
[7] = test system: Blood; test: Biodistribution in blood of B16F0 tumor bearing C57BL/6J mouse at 0.37-0.74 MBq, iv after 3 hrs; outline: as §1
[8] = test system: Heart; test: as §3; outline: as §1; remark: listed apart in the source
[9] = test system: Blood; test: Biodistribution in blood of B16F0 tumor bearing C57BL/6J mouse at 0.37-0.74 MBq, iv after 24 hrs; outline: as §1
[10] = test system: Kidney; test: Biodistribution in kidney of B16F0 tumor bearing C57BL/6J mouse at 0.37-0.74 MBq, iv after 3 hrs; outline: as §1
[11] = test system: Kidney; test: Biodistribution in kidney of B16F0 tumor bearing C57BL/6J mouse at 0.37-0.74 MBq, iv after 1 hr; outline: as §1
[12] = test system: Lung; test: Biodistribution in lung of B16F0 tumor bearing C57BL/6J mouse at 0.37-0.74 MBq, iv after 24 hrs in presence of haloperidol; outline: as §2
[13] = test system: Liver; test: Biodistribution in liver of B16F0 tumor bearing C57BL/6J mouse at 0.37-0.74 MBq, iv after 1 hr; outline: as §1
[14] = test system: Blood; test: Biodistribution in blood of B16F0 tumor bearing C57BL/6J mouse at 0.37-0.74 MBq, iv after 6 hrs; outline: as §1
[15] = test system: Brain; test: Biodistribution in brain of B16F0 tumor bearing C57BL/6J mouse at 0.37-0.74 MBq, iv after 3 hrs; outline: as §1
[16] = test system: Lung; test: Biodistribution in lung of B16F0 tumor bearing C57BL/6J mouse at 0.37-0.74 MBq, iv after 24 hrs; outline: as §1
[17] = test system: Liver; test: Biodistribution in liver of B16F0 tumor bearing C57BL/6J mouse at 0.37-0.74 MBq, iv after 48 hrs; outline: as §1
[18] = test system: Brain; test: Biodistribution in brain of B16F0 tumor bearing C57BL/6J mouse at 0.37-0.74 MBq, iv after 6 hrs; outline: as §1
[19] = test system: Kidney; test: Biodistribution in kidney of B16F0 tumor bearing C57BL/6J mouse at 0.37-0.74 MBq, iv after 6 hrs; outline: as §1
[20] = test system: Brain; test: Biodistribution in brain of B16F0 tumor bearing C57BL/6J mouse at 0.37-0.74 MBq, iv after 48 hrs; outline: as §1
[21] = test system: Liver; test: Biodistribution in liver of B16F0 tumor bearing C57BL/6J mouse at 0.37-0.74 MBq, iv after 72 hrs; outline: as §1
[22] = test system: Blood; test: Biodistribution in blood of B16F0 tumor bearing C57BL/6J mouse at 0.37-0.74 MBq, iv after 1 hr in presence of haloperidol

CCCCN(C)CCCCNC(=O)c1cc([123I])c(NC(C)=O)cc1OC
Drug uptake [1]: 1.9 % ID/g | Drug uptake [2]: 0.47 % ID/g | Drug uptake [3]: 0.07 % ID/g | Drug uptake [4]: 0.03 % ID/g | Drug uptake [5]: 0.05 % ID/g | Drug uptake [6]: 0.75 % ID/g | Drug uptake [7]: 0.95 % ID/g | Drug uptake [8]: 0.54 % ID/g | Drug uptake [9]: 0.11 % ID/g | Drug uptake [10]: 3.9 % ID/g | Drug uptake [11]: 21.6 % ID/g | Drug uptake [12]: 0.02 % ID/g | Drug uptake [13]: 16.8 % ID/g | Drug uptake [14]: 0.71 % ID/g | Drug uptake [15]: 0.04 % ID/g | Drug uptake [16]: 0.1 % ID/g | Drug uptake [17]: 0.38 % ID/g | Drug uptake [18]: 0.03 % ID/g | Drug uptake [19]: 1.2 % ID/g | Drug uptake [20]: 0.01 % ID/g | Drug uptake [21]: 0.25 % ID/g | Drug uptake [22]: 1.15 % ID/g
